According to publication PMC2850055 (Analytical chemistry, 2009):
Entries after “also recorded” stand apart in the source; their conditions may differ. Starred links: 1 amine or outer side, 2 acyl side, 3 side chain; linkers in the order of their positions; H or OH if unused. Non-standard residues stand in square brackets, D forms with d. Residues, ends and D or L forms follow the SMILES beside them. *: point of attachment. X2 = CCC(=O)CC1CC(C)CC(C(=O)[*:2])N1[*:1]; X1 = CCCCCCCCC(C)C(=O)*; Aib = CC(C)(N)C(=O)O; X3 = CC(CN(C)CCO)N*

How the values were obtained:
[1] = system: AQP1-expressing fibroblasts (2497 cells); assay: Calcein fluorescence quenching cell volume assay in 2497 fibroblasts; format: cell-based, mouse; conditions: 0.2 mM, 3 min preincubation, hyperosmotic challenge
Method in brief: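 Mouse 2497 fibroblasts with endogenous AQP1 were grown in DMEM with 10% FBS at 37 °C. Cells were plated at 12 000 per well and assayed 24–48 h later at 80–85% confluence. They were loaded with 10 μM calcein-AM for 45 min at 37 °C and preincubated with the agent before the osmotic step. Fluorescence was read at ex 490/em 520 nm every 0.5 s: 15 s baseline, 35 s after hyperosmolar PBS (0.5 M NaCl), then 40 s after water. Shrinkage time constant came from an exponential fit.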

[2] = system: primary mouse astrocytes expressing endogenous AQP4; assay: Calcein fluorescence quenching cell volume assay in primary mouse astrocytes; format: cell-based; conditions: for alteration of water flux kinetics / cell volume regulation (RVI, RVD, shrinkage): 20 μM, 15 min incubation, osmotic shock
[3] = target: T1, AQP1 (native, erythrocytes) (Rattus norvegicus, UniProt P29975); assay: Stopped-flow light scattering water transport in erythrocytes; format: cell-based
T1 sequence (P29975 1-269): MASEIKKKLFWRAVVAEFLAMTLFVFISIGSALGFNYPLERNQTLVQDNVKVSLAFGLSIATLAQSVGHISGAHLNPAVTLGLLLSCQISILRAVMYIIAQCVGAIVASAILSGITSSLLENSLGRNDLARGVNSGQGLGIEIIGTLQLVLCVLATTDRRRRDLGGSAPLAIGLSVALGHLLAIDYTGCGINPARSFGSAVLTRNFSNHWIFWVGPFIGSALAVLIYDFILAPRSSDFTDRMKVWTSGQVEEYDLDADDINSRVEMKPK
Method in brief: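 Erythrocytes came from heparinised Wistar rat blood, were washed three times in PBS (800g, 4 °C, 10 min) and used within 24 h. At 1% haematocrit in PBS they were preincubated 15 min with test compound, then stopped-flow mixed with equal-volume hyperosmolar PBS to give a 250 mOsm inward gradient. Shrinkage was recorded by light scattering at 600 nm at 12 °C.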

[4] = system: vesicles from TNC1-untransfected cells; assay: Stopped-flow light scattering in vesicles from untransfected TNC1 cells; format: biochemical, rat; conditions: 20 μM, data not shown
Method in brief: (§1)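 Plasma membrane vesicles from rat TNC1 cells were made by homogenisation in sucrose/EDTA/protease-inhibitor buffer (pH 7.2), a 4000g 15 min spin, then pelleting of the supernatant at 17 000g for 45 min. Vesicles at 0.5 mg protein/mL in 50 mM sucrose, 10 mM Tris-HCl pH 7.4 were preincubated 15 min with test compound. Stopped-flow mixing imposed a 250 mOsm inward sucrose gradient. Volume decrease was followed by 90° scatter at 530 nm, and time constant was computed.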

AQP4 = AQP4 (Rattus norvegicus, UniProt P47863); format: biochemical
Method in brief: as §1

[5] = target: AQP4 (M23 isoform) in transfected TNC1 cells (Rattus norvegicus, UniProt P47863); assay: Calcein fluorescence quenching cell volume assay in AQP4-transfected TNC1 cells; format: cell-based; conditions: 20 uM
Method in brief: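 Rat TNC1 astrocytoma cells were stably co-transfected with rat AQP4 M23 (aa23–323) cDNA and a puromycin-resistance vector, then maintained in 2 μg/mL puromycin. Cells were plated at 12 000 per well and loaded with 10 μM calcein-AM for 45 min at 37 °C. Test compound was given for 15 min at 20 μM final. Calcein fluorescence (490/520 nm) was recorded every 0.5 s through a hyperosmolar NaCl challenge and isosmotic restoration. Shrinkage time constant came from an exponential fit.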

AQP4, sequence (P47863 23-323): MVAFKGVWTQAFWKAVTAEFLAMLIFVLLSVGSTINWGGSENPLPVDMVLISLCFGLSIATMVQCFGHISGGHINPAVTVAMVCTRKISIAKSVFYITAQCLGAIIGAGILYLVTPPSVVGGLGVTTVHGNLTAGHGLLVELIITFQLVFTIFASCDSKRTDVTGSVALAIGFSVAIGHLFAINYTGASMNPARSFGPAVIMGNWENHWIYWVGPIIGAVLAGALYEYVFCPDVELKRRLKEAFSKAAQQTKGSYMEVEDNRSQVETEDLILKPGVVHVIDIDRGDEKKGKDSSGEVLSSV
AQP4 (M23 isoform) in transfected TNC1 cells, sequence (P47863 23-323): as above

[Cl][Hg][Cl] [HgCl2, mercuric chloride]
reduction of the cell shrinkage rate [1]: 52.7 ± 3%
effect on time course/kinetics of cell shrinkage ([2]; astrocytes pretreated with 0.2 mM, 3 min): did not change significantly; also recorded: lack of effect

CCC[CH2][Sn]([CH2]CCC)([CH2]CCC)[O]c1cc(Cl)c(Cl)cc1Cl [NSC164914, tributyl-(2,4,5-trichlorophenoxy)stannane]
effect on AQP1 [3]: inhibitory effects
inhibition of the shrinkage rate ([3]; 40 μM): ~ 64%
reduction of shrinkage kinetics [4]: no significant reduction
effect on AQP4 (AQP4): inhibitory effects
alteration of water flux kinetics / cell volume regulation (RVI, RVD, shrinkage) [2]: affected shrinkage rate

CCC[CH2][Pb]([Cl])([CH2]CCC)[CH2]CCC [NSC168597, tributyl-chloroplumbane]
effect on AQP1 [3]: inhibitory effects
effect on AQP4 (AQP4): inhibitory effects

CCCCCCCCC(C)C(=O)N1CCCC1C(=O)N1C(CC(=O)CC)CC(C)CC1C(=O)NC(C)C(=O)NC(C)(C)C(=O)NC(C)(C)C(=O)NC(C(=O)NC(C)C(=O)NC(C)(C)C(=O)NC(C)(C)C(=O)NC(C)CN(C)CCO)C(C)CC (stereo not shown) [NSC301460, trichopolin] (X1-P[X2]A[Aib][Aib]IA[Aib][Aib]-X3; configuration not given here)
alteration of water flux kinetics / cell volume regulation (RVI, RVD, shrinkage) [2]: affected shrinkage rate

CCCCCn1cc2c3c(cccc31)C1C=C(C)CN(C)[C@@H]1C2.Cc1ccc(C(=O)OC(C(=O)O)C(OC(=O)c2ccc(C)cc2)C(=O)O)cc1 (stereo not shown) [NSC600681]
AQP4-mediated cell shrinkage time constant [5]: significantly longer

COc1ccc(CCN2CCC(Nc3nc4ccccc4n3Cc3ccc(F)cc3)CC2)cc1 [astemizole]
alteration of water flux kinetics / cell volume regulation (RVI, RVD, shrinkage) [2]: Altered cell volume regulation

OCCN1CCN(CCCN2c3ccccc3Sc3ccc(C(F)(F)F)cc32)CC1 [fluphenazine]
alteration of water flux kinetics / cell volume regulation (RVI, RVD, shrinkage) [2]: Altered cell volume regulation
